Tests used:
[1] = target: Human immunodeficiency virus type 1 reverse transcriptase (Human immunodeficiency virus 1, UniProt Q72547); assay: Inhibition of Reverse transcriptase (Wild Type) with poly(rA)600:oligo(dT)10 template primer
How it was run: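 Recombinant wild-type HIV-1 RT was assayed for RNA-dependent DNA polymerase activity on poly(rA)600:oligo(dT)10 template:primer. Duplicate points were run at 6 drug concentrations, and IC50 was derived by nonlinear least-squares fit.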

[2] = tested on: Human immunodeficiency virus 1; assay: (§1) Antiviral activity against BHAP-resistant viral strain HIV-1 MF using Delaviridine (U-90512) as a comparator.; assay type: functional
[3] = target: Human immunodeficiency virus type 1 reverse transcriptase (Human immunodeficiency virus 1, UniProt Q72547, P236L); assay: Inhibition of Reverse transcriptase (P236L) using poly(rA)600:oligo(dT)10 as template primer.
[4] = target: Human immunodeficiency virus type 1 reverse transcriptase (Human immunodeficiency virus 1, UniProt Q72547, Y181C); assay: Inhibition of Reverse transcriptase (Y181C) using poly(rA)600:oligo(dT)10 as template primer.
[5] = tested on: Human immunodeficiency virus 1; assay: (§2) Antiviral activity against L-drug-resistant viral strain HIV-1 IIIB using L-697,661 as a comparator.; assay type: functional
[6] = Half life of the parent compound upon microsomal incubation in the presence of hepatic microsomal cytochrome P450.; assay type: ADME, Microsome; settings: liver microsomes
[7] = tested on: Human immunodeficiency virus 1; assay: Antiviral activity against BHAP-resistant viral strain HIV-1 IIIB using Delaviridine (U-90512) as a comparator.; assay type: functional
[8] = Apparent terminal disposition half life […] at iv dose of 15.2 mg/kg; assay type: ADME, organism-based; parameters: dose 15.2 mg/kg, route intravenous; settings: read-out: T1/2 beta (converted)
[9] = tested on: Rattus norvegicus; assay: Steady state volume of distribution (VSS) determined against male Sprague-Dawley rats at an peroral dose of 30.3 mg/kg.; assay type: ADME, organism-based; parameters: dose 30.3 mg/kg, route oral; settings: in vivo, po
How it was run: (§3)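 Male Sprague–Dawley rats, fasted, dosed iv and orally in a crossover design with a 1-week washout between treatments (N = 3). Clearance, Vss and absolute oral bioavailability were taken from the iv and po legs.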

[10] = Absolute oral bioavailability at an peroral dose of 30.3 mg/kg orally.; assay type: ADME, organism-based; settings: in vivo, read-out: Bioavailabiility; how it was run: as §3
[11] = IV clearance determined at an iv dose of 15.2 mg/kg; assay type: ADME, organism-based; parameters: dose 15.2 mg/kg, route intravenous; settings: in vivo; how it was run: as §3
[12] = IV clearance determined at an peroral dose of 30.3 mg/kg.; assay type: ADME, organism-based; parameters: dose 30.3 mg/kg, route oral; settings: in vivo, po, read-out: Clearance; how it was run: as §3
[13] = Absolute oral bioavailability at an iv dose of 15.2 mg/kg; assay type: ADME, organism-based; settings: in vivo, read-out: Bioavailabiility; how it was run: as §3
[14] = tested on: Human immunodeficiency virus 1; assay: as §2; assay type: functional, organism-based
[15] = Steady state volume of distribution (VSS) determined against male Sprague-Dawley rats at an iv dose of 15.2 mg/kg; assay type: ADME, organism-based; parameters: dose 15.2 mg/kg, route intravenous; settings: rat, in vivo, read-out: Vss; how it was run: as §3
[16] = Apparent terminal disposition half life […] at peroral dose of 30.3 mg/kg.; assay type: ADME, organism-based; parameters: dose 30.3 mg/kg, route oral; settings: po, read-out: T1/2 beta (converted)
[17] = target: Human immunodeficiency virus type 1 reverse transcriptase (Human immunodeficiency virus 1) (UniProt Q72547); assay: Percent inhibition of Reverse transcriptase (RNA-dependent DNA polymerase activity against Wild Type RT) using poly(rA)600:oligo(dT)10 as template primer at 1 uM
How it was run: (§4)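 Recombinant RT (WT, P236L or Y181C) was assayed for RNA-dependent DNA polymerase activity with poly(rA)600:oligo(dT)10 as template:primer. Percent inhibition was measured with compound at a single concentration of 1 μM.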

[18] = target: Human immunodeficiency virus type 1 reverse transcriptase (Human immunodeficiency virus 1) (UniProt Q72547); assay: Percent inhibition of Reverse transcriptase (RNA-dependent DNA polymerase activity against P236l RT) using poly(rA)600:oligo(dT)10 as template primer at 1 uM; how it was run: as §4
[19] = tested on: Human immunodeficiency virus type 1 reverse transcriptase (Human immunodeficiency virus 1), Q72547 [Y181C]; assay: Percent inhibition of Reverse transcriptase (RNA-dependent DNA polymerase activity against Y181C RT) using poly(rA)600:oligo(dT)10 as template primer at 1 uM; how it was run: as §4
[20] = Apparent terminal disposition half life […] at peroral dose of 30.2 mg/kg.; assay type: ADME, organism-based; parameters: dose 30.2 mg/kg, route oral; settings: po, read-out: T1/2 beta (converted)
[21] = Apparent terminal disposition half life […] at iv dose of 15 mg/kg; assay type: ADME, organism-based; parameters: dose 15 mg/kg, route intravenous; settings: read-out: T1/2 beta (converted)
[22] = Steady state volume of distribution (VSS) determined against male Sprague-Dawley rats at an iv dose of 15 mg/kg; assay type: ADME, organism-based; parameters: dose 15 mg/kg, route intravenous; settings: rat, in vivo, read-out: Vss; how it was run: as §3
[23] = IV clearance determined at an peroral dose of 30.2 mg/kg.; assay type: ADME, organism-based; parameters: dose 30.2 mg/kg, route oral; settings: in vivo, po, read-out: Clearance; how it was run: as §3
[24] = tested on: Rattus norvegicus; assay: Steady state volume of distribution (VSS) determined against male Sprague-Dawley rats at an peroral dose of 30.2 mg/kg.; assay type: ADME, organism-based; parameters: dose 30.2 mg/kg, route oral; settings: in vivo, po; how it was run: as §3
[25] = Oral bioavailability (dose 15 mg/kg i.v.); assay type: ADME, organism-based; settings: eutheria, in vivo; how it was run: as §3
[26] = IV clearance determined at an iv dose of 15 mg/kg; assay type: ADME, organism-based; parameters: dose 15 mg/kg, route intravenous; settings: in vivo
[27] = Absolute oral bioavailability at an peroral dose of 30 mg/kg orally; assay type: ADME, organism-based; settings: in vivo, read-out: Bioavailabiility; how it was run: as §3
[28] = Apparent terminal disposition half life […] at peroral dose of 30 mg/kg.; assay type: ADME, organism-based; parameters: dose 30 mg/kg, route oral; settings: po, read-out: T1/2 beta (converted)
[29] = IV clearance determined at an peroral dose of 30 mg/kg.; assay type: ADME, organism-based; parameters: dose 30 mg/kg, route oral; settings: in vivo, po, read-out: Clearance; how it was run: as §3
[30] = tested on: Rattus norvegicus; assay: Steady state volume of distribution (VSS) determined against male Sprague-Dawley rats at an peroral dose of 30 mg/kg.; assay type: ADME, organism-based; parameters: dose 30 mg/kg, route oral; settings: in vivo, po; how it was run: as §3
[31] = Steady state volume of distribution (VSS) determined against male Sprague-Dawley rats at an peroral dose of 15 mg/kg.; assay type: organism-based; parameters: dose 15 mg/kg; how it was run: as §3
[32] = Steady state volume of distribution (VSS) determined against male Sprague-Dawley rats at an iv dose of 14 mg/kg; assay type: ADME, organism-based; parameters: dose 14 mg/kg, route intravenous; settings: rat, in vivo, read-out: Vss; how it was run: as §3
[33] = Apparent terminal disposition half life […] at peroral dose of 15 mg/kg.; assay type: ADME, organism-based; parameters: dose 15 mg/kg, route oral; settings: po, read-out: T1/2 beta (converted)
[34] = Absolute oral bioavailability at an iv dose of 14 mg/kg; assay type: ADME, organism-based; settings: in vivo, read-out: Bioavailabiility; how it was run: as §3
[35] = Apparent terminal disposition half life […] at iv dose of 14 mg/kg; assay type: ADME, organism-based; parameters: dose 14 mg/kg, route intravenous; settings: read-out: T1/2 beta (converted)
[36] = IV clearance determined at an peroral dose of 15 mg/kg.; assay type: ADME, organism-based; parameters: dose 15 mg/kg, route oral; settings: in vivo, po, read-out: Clearance
[37] = tested on: Human immunodeficiency virus 1; assay: as §1; assay type: functional, organism-based

CCN(c1ncccc1CC(C)C)C1CCN(C(=O)c2cc3cc(NS(C)(=O)=O)ccc3[nH]2)CC1
IC50 [1]: 0.41 µM | EC90 [2]: 1 µM | IC50 [3]: 0.43 µM | IC50 [4]: 0.88 µM | EC90 [5]: 0.1 µM | half-life [6]: 2.29 min | EC90 [7]: 0.05 µM

CCc1cccnc1N(CC)C1CCN(C(=O)c2cc3cc(NS(C)(=O)=O)ccc3[nH]2)CC1
IC50 [1]: 0.098 µM | IC50 [3]: 0.21 µM | IC50 [4]: 0.43 µM

CC(C)Cc1cccnc1N(C)C1CCN(C(=O)c2cc3cc(NS(C)(=O)=O)ccc3[nH]2)CC1
half-life [8]: 53.4 min | IC50 [1]: 0.51 µM | EC90 [2]: 1.8 µM | Vss [9]: 2.73 L/kg | bioavailability [10]: 64% | IC50 [3]: 1.1 µM | IC50 [4]: 2.6 µM | clearance [11]: 2.7 L/h/kg | CL/F [12]: 2.7 L/h/kg | half-life [6]: 5.9 min | bioavailability [13]: 64% | EC50 [14]: > 1 µM | Vd [15]: 2.73 L/kg | half-life [16]: 53.4 min

CCc1cccnc1N(C)C1CCN(C(=O)c2cc3cc(NS(C)(=O)=O)ccc3[nH]2)CC1
IC50 [1]: 0.061 µM | IC50 [3]: 1.1 µM | IC50 [4]: 2 µM

CCCc1cccnc1N(C)C1CCN(C(=O)c2cc3cc(NS(C)(=O)=O)ccc3[nH]2)CC1
inhibition [17]: 84% | inhibition [18]: 40% | inhibition [19]: 25%

CC(C)Nc1cccnc1N(C)C1CCN(C(=O)c2cc3cc(NS(C)(=O)=O)ccc3[nH]2)CC1
half-life [20]: 40.2 min | half-life [21]: 40.2 min | EC90 [5]: 1 µM | Vd [22]: 2.5 L/kg | CL/F [23]: 2.64 L/h/kg | Vss [24]: 2.5 L/kg | bioavailability [25]: 4.3%

CCN(c1ncccc1COC)C1CCN(C(=O)c2cc3cc(NS(C)(=O)=O)ccc3[nH]2)CC1
IC50 [1]: 0.14 µM | EC90 [2]: 0.77 µM | IC50 [3]: 0.3 µM | IC50 [4]: 0.84 µM | EC90 [5]: 1 µM

CCN(c1ncccc1NC(C)C)C1CCN(C(=O)c2cc3cc(NS(C)(=O)=O)ccc3[nH]2)CC1
IC50 [3]: 0.17 µM

CCc1cc(NCc2nc3c(Cl)ccc(Cl)c3o2)c(O)nc1C [L-697661]
EC90 [2]: 0.43 µM | EC90 [5]: > 10 µM | EC90 [7]: 4 µM

CCCc1cccnc1N(CC)C1CCN(C(=O)c2cc3cc(NS(C)(=O)=O)ccc3[nH]2)CC1
IC50 [1]: 0.27 µM | EC90 [2]: 0.1 µM | clearance [26]: 4.02 L/h/kg | IC50 [3]: 0.37 µM | bioavailability [27]: 9.8% | IC50 [4]: 0.45 µM | half-life [28]: 49.2 min | half-life [21]: 49.2 min | EC90 [5]: 0.09 µM | CL/F [29]: 4.02 L/h/kg | half-life [6]: 1.68 min | Vd [22]: 3.2 L/kg | EC90 [7]: 0.04 µM | Vss [30]: 3.2 L/kg | bioavailability [25]: 9.8%

CC(C)Nc1cccnc1N1CCN(C(=O)c2cc3cc(NS(C)(=O)=O)ccc3[nH]2)CC1 [DELAVIRDINE]
EC90 [2]: > 10 µM | Vdss [31]: 1.21 L/kg | Vd [32]: 1.21 L/kg | half-life [33]: 60 min | bioavailability [34]: 64% | half-life [35]: 60 min | CL/F [36]: 0.816 L/h/kg

CN(c1ncccc1CO)C1CCN(C(=O)c2cc3cc(NS(C)(=O)=O)ccc3[nH]2)CC1
IC50 [3]: 7 µM | IC50 [4]: 15 µM

COC(=O)c1cccnc1N(C)C1CCN(C(=O)c2cc3cc(NS(C)(=O)=O)ccc3[nH]2)CC1
IC50 [1]: 0.25 µM | IC50 [3]: 13 µM | IC50 [4]: 21 µM

CCNc1cccnc1N(CC)C1CCN(C(=O)c2cc3cc(NS(C)(=O)=O)ccc3[nH]2)CC1
IC50 [1]: 0.43 µM | IC50 [3]: 0.36 µM | IC50 [4]: 0.39 µM

COCc1cccnc1N(C)C1CCN(C(=O)c2cc3cc(NS(C)(=O)=O)ccc3[nH]2)CC1
IC50 [1]: 0.14 µM | IC50 [3]: 6.8 µM | IC50 [4]: 11 µM | EC50 [37]: 3 µM | EC50 [14]: > 3 µM

CCCN(c1ncccc1CC)C1CCN(C(=O)c2cc3cc(NS(C)(=O)=O)ccc3[nH]2)CC1
IC50 [1]: 0.13 µM | IC50 [3]: 0.54 µM | IC50 [4]: 0.91 µM
